Five molecules from publication PMC6427047 (Cell chemical biology, 2017) can be followed below.

For one assay, the system named is 8 selected kinases. The assay can be described thus: Immunoblot validation of kinase degradation in MOLM-14 cells. The settings on record: pretreatment then 4-hour co-treatment with TL12-186. In kind it is cell-based, Human. Summed up:
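MOLM-14 cells were exposed to test compound for 4 h, then lysed. Lysates were cleared by max-speed centrifugation at 4°C for 10 min. Protein was quantified by BCA and normalized. Samples were mixed with LDS sample buffer containing fresh 10% 2-mercaptoethanol and immunoblotted for the target kinases.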

In the next assay the target is T1, FLT3 (Homo sapiens, UniProt P36888).
T1 sequence (P36888 610-943 limits assumed): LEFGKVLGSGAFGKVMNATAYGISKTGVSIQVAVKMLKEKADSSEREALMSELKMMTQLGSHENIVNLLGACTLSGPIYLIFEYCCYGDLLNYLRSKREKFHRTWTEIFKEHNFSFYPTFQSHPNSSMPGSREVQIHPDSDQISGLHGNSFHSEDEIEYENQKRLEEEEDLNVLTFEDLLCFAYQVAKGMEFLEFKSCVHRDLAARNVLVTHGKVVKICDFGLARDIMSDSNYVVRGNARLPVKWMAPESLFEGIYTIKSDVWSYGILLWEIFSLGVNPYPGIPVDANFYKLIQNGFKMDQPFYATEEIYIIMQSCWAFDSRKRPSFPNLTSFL
The assay can be described thus: Immunoblot in MOLM-14 cells. The class given is cell-based. On the technique in general: Immunoblotting shows a protein as a band on a membrane.

For assay [1], the system named is WT and CRBN−/− MOLM-14 and MOLT-4 cells. The assay can be described thus: 2-day proliferation assays, WT and CRBN−/− cells. The class given is cell-based, Human. The settings on record: CRBN−/− MOLM-14 and MOLT-4, 2-day.

For the molecule `NS(=O)(=O)OC[C@@H]1C[C@@H](n2ccc3c(N[C@H]4CCc5ccccc54)ncnc32)C[C@@H]1O` [MLN4924], the “effect of 4-hour pretreatment on TL12-186-induced kinase degradation” value with 8 selected kinases was “reverse the degradation effect of TL12-186”.
Turning to `CCN(CC)CCCC(C)Nc1ccnc2cc(Cl)ccc12` (centres unmarked) [chloroquine], on FLT3, the “rescue of TL12-186-induced FLT3 degradation by autophagy inhibition” value is recorded as “cannot significantly rescue the degradation of FLT3”.
`CC(C)S(=O)(=O)c1ccccc1Nc1nc(Nc2ccc(N3CCC(N4CCN(C)CC4)CC3)cc2)ncc1Cl` [TL13-87]: the “inhibition of cellular proliferation in CRBN−/− cells” value in assay [1] is reported as “more potent inhibition of cellular proliferation relative to the degrader molecules”.
Turning to `CC(C)C[C@H](NC(=O)[C@H](CCc1ccccc1)NC(=O)CN1CCOCC1)C(=O)N[C@@H](Cc1ccccc1)C(=O)N[C@@H](CC(C)C)C(=O)[C@@]1(C)CO1` [carfilzomib], the “effect of 4-hour pretreatment on TL12-186-induced kinase degradation” value in the assay with 8 selected kinases is listed as “reverse the degradation effect of TL12-186”.
Still for that read-out and setting: then `Nc1cccc2c1C(=O)N(C1CCC(=O)NC1=O)C2=O` (centres unmarked) [pomalidomide], with “reverse the degradation effect of TL12-186”.
